Calls of active or inactive are those of the source. The rule behind the calls is not given here.
What was measured:
[1] = tested on: Mus musculus; assay: Effect on morphine-dependence in CD1 mouse assessed as decrease in naloxone-precipitated jumping at 0.025 mg/kg, ip administered chronically 15 mins prior to each morphine challenge relative to vehicle-treated control; assay type: functional, organism-based; parameters: dose 0.025 mg/kg
How it was run: (§1)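 Acquisition of morphine dependence in mice, tested with repeated ip dosing (racemate 0.05 mg/kg, enantiomers 0.025 mg/kg). Withdrawal was precipitated by naloxone. Scored signs were jumping frequency and somatic signs (rearing, forepaw tremors, teeth chatter). Groups were compared with vehicle and with the morphine group.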

[2] = tested on: Mus musculus; assay: Effect on morphine-dependence in CD1 mouse assessed as decrease in naloxone-precipitated forepaw tremors at 0.025 mg/kg, ip administered acutely 15 mins prior to naloxone challenge relative to vehicle-treated control; assay type: functional, organism-based; parameters: dose 0.025 mg/kg
How it was run: as §1, with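 “Expression” for “Acquisition”, “a single acute” for “repeated”, “dose” for “dosing”, “naloxone in control and morphine-treated mice.” for “naloxone.”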

[3] = tested on: Mus musculus; assay: Effect on morphine-dependence in CD1 mouse assessed as decrease in naloxone-precipitated teeth chatter at 0.025 mg/kg, ip administered chronically 15 mins prior to each morphine challenge relative to vehicle-treated control; assay type: functional, organism-based; parameters: dose 0.025 mg/kg; how it was run: as §1
[4] = tested on: Mus musculus; assay: Antidepressant activity in CD1 mouse assessed as decrease in immobility time at 0.025 mg/kg, ip administered 15 mins prior to coadministration with yohimbine measured after 15 mins by forced swim test relative to vehicle-treated control; assay type: functional, organism-based; parameters: dose 0.025 mg/kg
How it was run: (§2)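 Forced swimming test in mice using 0.025 mg/kg ip test dose. It was combined with the 5-HT1A antagonist WAY 100635 (0.1 mg/kg, sc) or with the α2 antagonist yohimbine (1.250 mg/kg, ip). Each antagonist was also given alone. Immobility time is the read-out, given as means ± SEMs of 7–8 animals.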

[5] = biological target: T1, 5-hydroxytryptamine receptor 1A (Homo sapiens, UniProt P08908); assay: Displacement of [3H]8-OH-DPAT from human 5HT1A receptor expressed in HeLa cells after 30 mins; assay type: cell-based
T1 sequence (P08908 whole entry): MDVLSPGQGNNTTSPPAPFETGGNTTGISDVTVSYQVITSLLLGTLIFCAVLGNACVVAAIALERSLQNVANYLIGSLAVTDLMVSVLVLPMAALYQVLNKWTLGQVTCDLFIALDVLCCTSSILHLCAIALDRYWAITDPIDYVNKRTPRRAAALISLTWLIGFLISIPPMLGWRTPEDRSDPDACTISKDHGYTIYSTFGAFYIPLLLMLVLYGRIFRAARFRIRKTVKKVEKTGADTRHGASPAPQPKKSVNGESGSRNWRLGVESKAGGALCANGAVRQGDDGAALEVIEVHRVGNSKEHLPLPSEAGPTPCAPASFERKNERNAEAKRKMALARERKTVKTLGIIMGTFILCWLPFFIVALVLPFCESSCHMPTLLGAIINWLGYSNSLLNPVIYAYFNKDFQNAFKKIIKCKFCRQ
How it was run: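 pKi is derived from displacement of [3H]-8-OH-DPAT binding at human cloned 5-HT1A receptor. Values are means ± SEMs of 3–6 separate experiments.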

[6] = biological target: T2, Alpha-2A adrenergic receptor (Homo sapiens, UniProt P08913); assay: Displacement of [3H]RX821002 from human alpha2A adrenoceptor expressed in CHO cells after 30 mins by scintillation counting; assay type: cell-based
T2 sequence (P08913 whole entry): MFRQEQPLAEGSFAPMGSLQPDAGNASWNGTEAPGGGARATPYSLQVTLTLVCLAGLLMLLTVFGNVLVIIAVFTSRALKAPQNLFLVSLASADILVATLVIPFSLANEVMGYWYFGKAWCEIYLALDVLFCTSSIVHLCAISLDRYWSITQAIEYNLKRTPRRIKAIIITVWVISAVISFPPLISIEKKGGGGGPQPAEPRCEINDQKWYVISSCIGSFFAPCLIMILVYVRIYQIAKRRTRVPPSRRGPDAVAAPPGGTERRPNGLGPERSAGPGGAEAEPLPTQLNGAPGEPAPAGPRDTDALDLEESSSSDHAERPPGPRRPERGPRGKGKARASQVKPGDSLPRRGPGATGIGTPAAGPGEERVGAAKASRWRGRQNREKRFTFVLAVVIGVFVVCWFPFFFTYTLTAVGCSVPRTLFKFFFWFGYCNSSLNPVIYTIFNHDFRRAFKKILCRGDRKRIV
How it was run: (§3)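 Binding and functional assays run on CHO cells expressing recombinant human α2-AR subtypes. Functional read-outs are agonist potency (pEC50) with intrinsic activity (ia), or antagonist pKb. Affinity is reported as pKi. Values are means ± SEMs of 3–6 separate experiments.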

[7] = biological target: T3, Alpha-2C adrenergic receptor (Homo sapiens) (UniProt P18825); assay: Agonist activity at human alpha2C adrenoceptor expressed in CHO cells assessed as extracellular acidification measured after 4 mins by cytosensor microphysiometric analysis relative to control; assay type: functional, cell-based; how it was run: as §3
T3 sequence (whole entry): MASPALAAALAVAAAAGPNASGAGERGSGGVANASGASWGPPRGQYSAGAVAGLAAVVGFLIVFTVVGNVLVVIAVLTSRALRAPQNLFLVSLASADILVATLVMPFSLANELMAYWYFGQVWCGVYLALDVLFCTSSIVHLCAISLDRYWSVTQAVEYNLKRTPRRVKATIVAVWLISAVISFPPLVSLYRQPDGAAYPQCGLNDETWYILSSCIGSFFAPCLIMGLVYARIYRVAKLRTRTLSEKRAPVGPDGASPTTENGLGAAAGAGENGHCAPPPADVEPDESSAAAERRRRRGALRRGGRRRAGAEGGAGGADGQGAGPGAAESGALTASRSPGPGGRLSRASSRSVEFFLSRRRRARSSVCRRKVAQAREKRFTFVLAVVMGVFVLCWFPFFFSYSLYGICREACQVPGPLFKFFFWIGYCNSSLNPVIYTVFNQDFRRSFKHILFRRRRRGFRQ

[8] = tested on: Mus musculus; assay: Effect on morphine-dependence in CD1 mouse assessed as decrease in naloxone-precipitated teeth chatter at 0.025 mg/kg, ip administered acutely 15 mins prior to naloxone challenge relative to vehicle-treated control; assay type: functional, organism-based; parameters: dose 0.025 mg/kg
How it was run: as §1, with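 “Expression” for “Acquisition”, “a single acute” for “repeated”, “dose” for “dosing”, “naloxone in control and morphine-treated mice.” for “naloxone.”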

[9] = tested on: Mus musculus; assay: Antidepressant activity in CD1 mouse assessed as decrease in immobility time at 0.025 mg/kg, ip administered 30 mins prior to coadministration with WAY100635 measured after 15 mins by forced swim test relative to vehicle-treated control; assay type: functional, organism-based; parameters: dose 0.025 mg/kg; how it was run: as §2
[10] = biological target: T4, Alpha-2C adrenergic receptor (Homo sapiens, UniProt P18825); assay: Agonist activity at human alpha2C adrenoceptor expressed in CHO cells assessed as extracellular acidification measured after 4 mins by cytosensor microphysiometric analysis; assay type: functional, cell-based; how it was run: as §3
T4 sequence (P18825 whole entry): T3 sequence (whole entry)

[11] = tested on: Mus musculus; assay: Effect on morphine-dependence in CD1 mouse assessed as decrease in naloxone-precipitated rearing at 0.025 mg/kg, ip administered acutely 15 mins prior to naloxone challenge relative to vehicle-treated control; assay type: functional, organism-based; parameters: dose 0.025 mg/kg
How it was run: as §1, with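 “Expression” for “Acquisition”, “a single acute” for “repeated”, “dose” for “dosing”, “naloxone in control and morphine-treated mice.” for “naloxone.”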

[12] = tested on: Mus musculus; assay: Effect on morphine-dependence in CD1 mouse assessed as decrease in naloxone-precipitated forepaw tremors at 0.025 mg/kg, ip administered chronically 15 mins prior to each morphine challenge relative to vehicle-treated control; assay type: functional, organism-based; parameters: dose 0.025 mg/kg; how it was run: as §1
[13] = tested on: Mus musculus; assay: Effect on morphine-dependence in CD1 mouse assessed as decrease in naloxone-precipitated jumping at 0.025 mg/kg, ip administered acutely 15 mins prior to naloxone challenge relative to vehicle-treated control; assay type: functional, organism-based; parameters: dose 0.025 mg/kg
How it was run: as §1, with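 “Expression” for “Acquisition”, “a single acute” for “repeated”, “dose” for “dosing”, “naloxone in control and morphine-treated mice.” for “naloxone.”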

[14] = biological target: T5, Alpha-2B adrenergic receptor (Homo sapiens, UniProt P18089); assay: Agonist activity at human alpha2B adrenoceptor expressed in CHO cells assessed as extracellular acidification measured after 4 mins by cytosensor microphysiometric analysis
T5 sequence (P18089 whole entry): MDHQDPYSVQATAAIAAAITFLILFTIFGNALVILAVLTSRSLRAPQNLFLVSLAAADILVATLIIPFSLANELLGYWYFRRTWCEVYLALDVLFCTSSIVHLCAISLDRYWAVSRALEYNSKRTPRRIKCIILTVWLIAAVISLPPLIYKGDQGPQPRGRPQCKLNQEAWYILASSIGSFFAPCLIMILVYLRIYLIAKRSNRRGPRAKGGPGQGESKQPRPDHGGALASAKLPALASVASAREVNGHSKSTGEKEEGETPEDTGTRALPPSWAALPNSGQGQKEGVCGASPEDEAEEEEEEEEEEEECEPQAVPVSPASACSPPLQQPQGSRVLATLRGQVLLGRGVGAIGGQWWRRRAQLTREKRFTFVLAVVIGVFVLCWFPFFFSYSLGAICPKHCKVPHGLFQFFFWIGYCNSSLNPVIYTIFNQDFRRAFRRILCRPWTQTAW

[15] = biological target: T5, Alpha-2B adrenergic receptor; assay: Displacement of [3H]RX821002 from human alpha2B adrenoceptor expressed in CHO cells after 30 mins by scintillation counting; assay type: cell-based; how it was run: as §3
[16] = biological target: T4, Alpha-2C adrenergic receptor; assay: Displacement of [3H]RX821002 from human alpha2C adrenoceptor expressed in CHO cells after 30 mins by scintillation counting; assay type: cell-based; how it was run: as §3
[17] = tested on: Mus musculus; assay: Effect on morphine-dependence in CD1 mouse assessed as decrease in naloxone-precipitated rearing at 0.025 mg/kg, ip administered chronically 15 mins prior to each morphine challenge relative to vehicle-treated control; assay type: functional, organism-based; parameters: dose 0.025 mg/kg; how it was run: as §1
[18] = biological target: T6, Alpha-2B adrenergic receptor (Homo sapiens) (UniProt P18089); settings: CHO
T6 sequence (whole entry): T5 sequence (P18089 whole entry)

[19] = biological target: T7, Alpha-2A adrenergic receptor (Homo sapiens) (UniProt P08913); settings: CHO
T7 sequence (whole entry): T2 sequence (P08913 whole entry)

[20] = biological target: T8, 5-hydroxytryptamine receptor 1A (Homo sapiens) (UniProt P08908); settings: HeLa
T8 sequence (whole entry): T1 sequence (P08908 whole entry)

[21] = tested on: Mus musculus; assay: Antidepressant activity in CD1 mouse assessed as decrease in immobility time at 1.25 mg/kg, sc measured after 15 mins by forced swim test relative to vehicle-treated control; assay type: functional, organism-based; parameters: dose 1.25 mg/kg
[22] = tested on: Mus musculus; assay: Antidepressant activity in CD1 mouse assessed as decrease in immobility time at 0.1 mg/kg, sc measured after 15 mins by forced swim test relative to vehicle-treated control; assay type: functional, organism-based; parameters: dose 0.1 mg/kg
How it was run: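 Mouse forced swim test scoring immobility time. The 5-HT1A-R antagonist was given alone at 0.1 mg/kg sc. Groups were compared with vehicle-treated mice, with 7–8 animals per group, and data are shown as means ± SEM.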

[23] = tested on: Mus musculus; assay: Antidepressant activity in CD1 mouse assessed as decrease in immobility time at 20 mg/kg, ip after 15 mins by forced swim test relative to vehicle-treated control; assay type: functional, organism-based; parameters: dose 20 mg/kg
How it was run: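 Mouse forced swimming test with immobility time as the read-out. Single ip doses were 0.012, 0.025, 0.05, 0.2 or 0.5 mg/kg, with fluoxetine 20 mg/kg ip as reference. Results are compared against vehicle-treated mice and given as means ± SEMs of 8–9 animals.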

For `C[C@H](Oc1ccccc1CC1CC1)C1=NCCN1`, the Activity [1] was “Active”, the Activity [2] was “Active” and the Activity [3] was “Active”. The Activity [4] was “inactive”, the Ki [5] was 0.00575 µM and the Ki [6] was 0.0417 µM. For the same compound, the Intrinsic activity [7] was 0.85, the Activity [8] was “Active” and the Activity [9] was “inactive”. For the same compound, the EC50 [10] was 0.002 µM, the Activity [11] was “Active” and the Activity [12] was “Active”. For the same compound, the Activity [13] was “Active”, the EC50 [14] was 1.58 µM and the Ki [15] was 0.407 µM. For the same compound, the Ki [16] was 0.275 µM and the Activity [17] was “Active”.

`C=CCc1ccccc1O[C@H](C)C1=NCCN1` was tested, and the Ki [5] was > 10 µM, the Intrinsic activity [7] was 0.5 and the pEC50 [18] was “inactive”. For the same compound, the pKb [19] was 7.4 and the pD2 [20] was < 5.

For `COC(=O)[C@@H]1[C@H]2C[C@H]3c4[nH]c5ccccc5c4CCN3C[C@@H]2CC[C@@H]1O`, the Activity [21] was “inactive” and the Activity [22] was “inactive”.

`CNCCC(Oc1ccc(C(F)(F)F)cc1)c1ccccc1` (stereo unspecified) was tested, and the Activity [23] was “Active”.

`Clc1cccc(Cl)c1N=C1NCCN1` [CLONIDINE] showed a Ki [5] of 3.24 µM.

Source: ChEMBL document CHEMBL2086372 (ACS Med Chem Lett, 2012)
